Experimental data pooled from the literature.

SMILES | test system | setting | endpoint | result
O=C1c2ccncc2C(=O)c2c1[nH]c1ccccc21 | rat, plasma | intravenous, 1 mg/kg, single dose | MRT | 2.4 h
N#C[C@@]12C[C@@H]1[C@@H](n1cnc3c(N[C@@H](C4CCC4)C4CC4)nc(I)nc31)[C@H](O)[C@@H]2O | male Wistar rat, plasma | oral, 1 mg/kg | MRT(0-t) | 1.59 h
COc1ccc([C@@H](O)c2cc(-c3ncnc4cc(N5CCOCC5)ccc34)c(F)cc2Cl)nn1 | human, plasma | oral, 200 mg, single dose, patients | Tmax | 2.02 h
COc1ccc([C@@H]2Sc3ccccc3N(CCN(C)C)C(=O)[C@@H]2OC(C)=O)cc1 | Sprague-Dawley rat, hepatocytes | 2 µM, 4 h, pH 7.4 | fraction unbound | 0.89
NS(=O)(=O)OC[C@@H]1C[C@@H](n2ccc3c(N[C@H]4CCc5ccccc54)ncnc32)C[C@@H]1O | human, plasma | intravenous, 25 mg/m², patients | Tmax | 1.04 h
CN1CC[C@@H](c2c(O)cc(O)c3c(=O)cc(-c4ccc(C(F)(F)F)cc4Cl)oc23)[C@@H]1CO | human, plasma | oral, 100 mg, patients | Tmax | 3.9 h
Cn1cc(Nc2nc(N)nc(-c3cccc(-n4ccc5cc(C6CC6)cc(F)c5c4=O)c3CO)n2)cn1 | human, plasma | oral, 300 mg, single dose, fasted, suspension | Tmax | 2.52 h
O=C1CC[C@H](N2Cc3cc(N4CCN(CC5CCN(c6ccc([C@@H]7c8ccc(O)cc8CC[C@@H]7c7ccccc7)cc6)CC5)CC4)ccc3C2=O)C(=O)N1 | female Sprague-Dawley rat, plasma | oral, 20 mg/kg, fed | MRT(0-inf) | 12 h
C[C@H]1[C@@H](O)O[C@@H]2O[C@@]3(C)CC[C@H]4[C@H](C)CC[C@@H]1[C@@]24OO3 | Sprague-Dawley rat, plasma | oral, 10 mg/kg | MRT(0-t) | 2.93 h
CC(C)NCC(O)COc1cccc2ccccc12 (stereo not shown) | Sprague-Dawley rat, hepatocytes | 2 µM, 4 h, pH 7.4 | fraction unbound | 0.88
